Active and inactive are the calls of the source. No cut-off for these calls is given here.
Experiments:
[1] = Induction of self-assembly of the compound in phosphate buffer at 100 uM after 2 days by uranyl acetate staining-based TEM analysis; assay type: physicochemical; details: 48 h
Procedure, shortened: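 Peptide (100 μM) was aged 2 days in phosphate buffer and negatively stained 30 s with 2% uranyl acetate. Nanotube formation was examined by TEM at 120 kV.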

[2] = Drug degradation in H2O2 solution at 2.7 mM after 1 month by HPLC/MS/NMR analysis in presence of Fe2+; assay type: physicochemical; details: H2O2 solution with Fe2+; read-out: Drug degradation
[3] = Antioxidant activity assessed as inhibition of H2O2-induced hydroxyl radical formation by EPR spectroscopic analysis in presence of Fe2+; assay type: functional
Procedure, shortened: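 Hydroxyl radicals came from a Fenton reaction: H2O2 (10 mM), FeSO4·7H2O (10 mM) and DMPO spin trap (40 mM), with peptide at 1−1000 μM. Samples were diluted in 15 mM phosphate buffer, pH 7.4, and read immediately by EPR. The spin-adduct signal was integrated.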

[4] = Antioxidant activity assessed as inhibition of H2O2-induced ROS production by DCFH assay; assay type: functional
Procedure, shortened: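 DCFH oxidation assay: H2O2 (0.5 mM) was incubated with DCFH with or without the test agent, and the DCF formed was read fluorometrically. Free His and Trolox served as controls.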

[5] = tested on: L6; assay: Antiapoptotic activity in rat L6 cells assessed as suppression of 23.5 mM D-glucose-induced JNK-46 phosphorylation at 25 uM after 8 hrs by Western blot analysis; assay type: functional, cell-based
Procedure, shortened: (§1)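 L6 myotubes held 7 days in 23.5 mM glucose medium, then exposed to peptide for 8 h or ALA for 3 h. Whole-cell lysates were made in ice-cold lysis buffer, and 5−60 μg protein was run on 10−12% SDS-PAGE. Blots were probed for total and phosphorylated JNK (p-54, p-46) and α-tubulin. Band densities were normalized to total JNK. Two-tailed Student's t test.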

[6] = tested on: L6; assay: Antiapoptotic activity in rat L6 cells assessed as suppression of 23.5 mM D-glucose-induced JNK-54 phosphorylation at 25 uM after 8 hrs by Western blot analysis; assay type: functional, cell-based; procedure, shortened: as §1
[7] = tested on: L6; assay: Antioxidant activity in rat L6 cells assessed as trolox equivalents of ABTS free radical scavenging activity at 25 uM after 12 hrs by ELISA reader analysis in presence of 23.5 mM D-glucose; assay type: functional, cell-based
Procedure, shortened: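 L6 myotubes in αMEM with 2% FCS and 5.5 or 23.5 mM glucose were treated with peptide (25 μM, 12 h) or ALA (2 mM, 2 h), vehicle 0.1% DMSO. Cells were lysed (Tris pH 7.5, NaCl, NP-40) through three freeze-thaw cycles and centrifuged. Lysates were assayed for metmyoglobin/H2O2-driven ABTS•+ formation. Results are Trolox equivalents per mg protein from a Trolox standard curve, with protein by Bradford.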

[8] = tested on: L6; assay: Cytoprotective activity in rat L6 cells assessed as increase in glucose oxidase-reduced cell survival at 25 uM incubated for 12 hrs prior to glucose oxidase challenge measured after 5 hrs by MTT assay in presence of 23.5 mM D-glucose; assay type: functional, cell-based
Procedure, shortened: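 L6 myotubes were kept 7 days in 23.5 mM glucose. They were pretreated with peptide (25 μM, 12 h) or ALA (2 mM, 30 min), vehicle 0.1% DMSO, at 37 °C. Glucose oxidase (50 mU mL−1) was then added for 5 h to generate H2O2. Viability was read by MTT.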

[9] = tested on: L6; assay: Effect on total GLUT4 level in rat L6 cells at 25 uM after 8 hrs by Western blotting analysis; assay type: functional, cell-based
[10] = tested on: L6; assay: Effect on total GLUT1 level in rat L6 cells at 25 uM after 8 hrs by Western blotting analysis; assay type: functional, cell-based
[11] = tested on: L6; assay: Effect on human myc epitope-tagged total GLUT4 level overexpressed in rat L6 cells at 25 uM after 8 hrs by Western blotting analysis; assay type: functional, cell-based
Procedure, shortened: (§2)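 Whole-cell lysates of GLUT1myc- or GLUT4myc-overexpressing L6 myotubes were made after the same treatments as in the surface assay. Western blots were run for total transporter content.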

[12] = tested on: L6; assay: Effect on human myc epitope-tagged total GLUT1 level overexpressed in rat L6 cells at 25 uM after 8 hrs by Western blotting analysis; assay type: functional, cell-based; procedure, shortened: as §2
[13] = target: T1, Solute carrier family 2, facilitated glucose transporter member 4 (Homo sapiens) (UniProt P14672); assay: Induction of human myc epitope-tagged GLUT4 translocation to plasma membrane overexpressed in rat L6 cells at 25 uM after 8 hrs by immunocolorimetric analysis in presence of 23.5 mM D-glucose relative to insulin; assay type: cell-based
T1 sequence (whole entry): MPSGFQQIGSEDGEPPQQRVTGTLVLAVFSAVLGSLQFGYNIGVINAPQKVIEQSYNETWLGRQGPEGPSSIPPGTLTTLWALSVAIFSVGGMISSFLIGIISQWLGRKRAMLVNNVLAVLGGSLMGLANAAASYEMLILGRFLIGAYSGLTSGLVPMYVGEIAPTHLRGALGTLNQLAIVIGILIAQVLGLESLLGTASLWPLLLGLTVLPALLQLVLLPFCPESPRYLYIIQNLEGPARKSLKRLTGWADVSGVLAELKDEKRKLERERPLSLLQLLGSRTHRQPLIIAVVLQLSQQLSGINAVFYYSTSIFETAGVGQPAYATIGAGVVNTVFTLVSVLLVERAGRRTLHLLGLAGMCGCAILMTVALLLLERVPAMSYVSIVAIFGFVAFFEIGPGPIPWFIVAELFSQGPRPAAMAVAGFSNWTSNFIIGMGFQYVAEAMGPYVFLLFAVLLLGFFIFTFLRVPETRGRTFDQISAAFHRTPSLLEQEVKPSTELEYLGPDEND
Procedure, shortened: (§3)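 L6 myotubes overexpressing GLUT1myc or GLUT4myc were held 9 h in serum-free αMEM with 0.5% BSA and 23.5 mM glucose. They received peptide (25 μM) or 0.1% DMSO over the last 8 h, and insulin (100 nM) or ALA (2 mM) over the last 30 min. Live cells were labelled with anti-c-Myc (1:200) and fixed in 3% formaldehyde. HRP anti-rabbit IgG (1:2000) and OPD were added, and absorbance was read at 492 nm.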

[14] = target: T2, Solute carrier family 2, facilitated glucose transporter member 1 (Homo sapiens) (UniProt P11166); assay: Induction of human myc epitope-tagged GLUT1 translocation to plasma membrane overexpressed in rat L6 cells at 25 uM after 8 hrs by immunocolorimetric analysis in presence of 23.5 mM D-glucose; assay type: cell-based; procedure, shortened: as §3
T2 sequence (whole entry): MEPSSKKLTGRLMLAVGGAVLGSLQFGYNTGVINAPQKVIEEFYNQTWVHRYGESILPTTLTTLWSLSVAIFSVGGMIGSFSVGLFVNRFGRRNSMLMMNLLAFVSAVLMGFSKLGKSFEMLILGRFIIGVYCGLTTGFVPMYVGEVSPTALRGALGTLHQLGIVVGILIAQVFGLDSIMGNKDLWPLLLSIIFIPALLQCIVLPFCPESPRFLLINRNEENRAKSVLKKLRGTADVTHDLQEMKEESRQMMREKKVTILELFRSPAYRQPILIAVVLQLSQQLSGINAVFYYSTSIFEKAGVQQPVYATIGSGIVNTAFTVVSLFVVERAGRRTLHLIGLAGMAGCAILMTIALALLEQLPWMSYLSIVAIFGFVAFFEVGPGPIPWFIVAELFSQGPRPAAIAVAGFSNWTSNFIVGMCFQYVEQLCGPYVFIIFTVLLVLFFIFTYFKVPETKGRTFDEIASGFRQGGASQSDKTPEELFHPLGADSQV

[15] = tested on: L6; assay: Antihyperglycemic activity in rat L6 cells assessed as increase in [3H]dGlc uptake at 25 uM after 6 to 12 hrs by liquid scintillation counting analysis; assay type: functional, cell-based
[16] = tested on: L6; assay: Potency index, ratio of compound activity to ALA activity for increase in [3H]dGlc uptake in rat L6 cells; assay type: functional
Procedure, shortened: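 L6 myotubes (differentiated in αMEM, 2% FCS) preincubated 24 h in 23.5 mM D-glucose, then 4 h serum-free with 0.5% BSA. Peptide at increasing concentrations for 12 h, or ALA 2 mM for 30 min; vehicle 0.1% DMSO. Uptake: 0.1 mM dGlc plus [3H]dGlc 1.3 μCi/mL in PBS pH 7.4, 5 min RT; SDS lysis, scintillation counting, % of vehicle basal. Ratio compares concentrations giving similar uptake.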

[17] = tested on: L6; assay: Antihyperglycemic activity in rat L6 cells assessed as increase in [3H]dGlc uptake at 5 uM after 12 hrs by liquid scintillation counting analysis; assay type: functional, cell-based
Procedure, shortened: (§4)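 Differentiated L6 myotubes were preincubated 24 h in αMEM with 2% FCS and 5.5 or 23.5 mM D-glucose, then switched to FCS-free medium with 0.5% BSA 4 h before the assay. Peptide was given for 12 h or ALA for 30 min, vehicle 0.1% DMSO. After PBS rinses, cells took up 0.1 mM dGlc plus [3H]dGlc (1.3 μCi mL−1) for 5 min at room temperature. Cells were lysed in 0.1% SDS and counted by scintillation. Uptake is expressed as % of the DMSO basal rate.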

[18] = tested on: L6; assay: Antihyperglycemic activity in rat L6 cells assessed as increase in [3H]dGlc uptake after 12 hrs by liquid scintillation counting analysis; assay type: functional, cell-based; procedure, shortened: as §4
[19] = Antioxidant activity assessed as inhibition of H2O2-induced hydroxyl radical formation by EPR spectroscopic analysis in absence of Fe2+; assay type: functional
[20] = Potency index, ratio of Histidine EC50 to compound EC50 for inhibition of H2O2-induced ROS production; assay type: functional

For `NCCCC[C@H]1NC(=O)[C@H](Cc2c[nH]cn2)NC(=O)[C@@H](Cc2c[nH]cn2)NC(=O)[C@H](Cc2c[nH]cn2)NC(=O)[C@@H](Cc2c[nH]cn2)NC(=O)[C@H](Cc2c[nH]c3ccccc23)NC(=O)[C@@H](Cc2c[nH]c3ccccc23)NC(=O)[C@H](Cc2c[nH]cn2)NC1=O`, which Activity [1] is on record?
The Activity was “Active”.

And the degraded at 730.5 h [2]?
The degraded at 730.5 h was under 5%.

And the EC50 [3]?
Its EC50 is 3000 nM.

What about the EC50 [4] of the same compound?
The EC50 was 400 nM.

With `NCCCC[C@H]1NC(=O)[C@H](Cc2c[nH]cn2)NC(=O)[C@@H](Cc2c[nH]c3ccccc23)NC(=O)[C@H](Cc2c[nH]c3ccccc23)NC(=O)[C@@H](Cc2c[nH]cn2)NC(=O)[C@H](Cc2c[nH]cn2)NC(=O)[C@@H](Cc2c[nH]cn2)NC(=O)[C@H](Cc2c[nH]cn2)NC1=O` as the compound, how does the Activity [5] read?
Its Activity is “Active”.

What about the Activity [6] of the same compound?
Its Activity is “Active”.

And the Activity [7]?
Its Activity is “Active”.

What about the Activity [8] of the same compound?
The Activity was “Active”.

And the Activity [9]?
The Activity was “inactive”.

What about the Activity [10] of the same compound?
The Activity was “inactive”.

And the Activity [11]?
Its Activity is “inactive”.

And the Activity [12]?
Its Activity is “inactive”.

And the Activity [13]?
Its Activity is 60%.

What about the Activity [14] of the same compound?
The Activity was “Active”.

What about the Activity [15] of the same compound?
Its Activity is “Active”.

And the Ratio [16]?
The Ratio was 80.

And the Activity [17]?
The Activity was “Active”.

And the Activity [18]?
Its Activity is “Dose-dependent effect”.

What about the inhibition [19] of the same compound?
The inhibition was “Active”.

What about the inhibition [3] of the same compound?
The inhibition was “Dose-dependent effect”.

And the Ratio EC50 [20]?
The Ratio EC50 was 15.

What does the source list for `NCCCC[C@H]1NC(=O)[C@H](Cc2c[nH]cn2)NC(=O)[C@@H](Cc2c[nH]c3ccccc23)NC(=O)[C@H](Cc2c[nH]c3ccccc23)NC(=O)[C@@H](Cc2c[nH]cn2)NC(=O)[C@H](Cc2c[nH]cn2)NC(=O)[C@@H](Cc2c[nH]cn2)NC(=O)[C@H](CO)NC1=O`?
Ratio EC50 [20]: 30; EC50 [4]: 200 nM
